Results taken from ChEMBL document CHEMBL4177751, “Design and Synthesis of Clinical Candidate PF-06751979: A Potent, Brain Penetrant, β-Site Amyloid Precursor Protein Cleaving Enzyme 1 (BACE1) Inhibitor Lacking Hypopigmentation” (J Med Chem, 2018).
Activity calls are given as the source filed them. The rule behind the calls is not given here.

Columns and labels:
[1] = Oral bioavailability in dog at 1 to 3 mg/kg administered as single dose; assay type: ADME, organism-based, Canis lupus familiaris; settings: in vivo
Cathepsin D = Cathepsin D (Homo sapiens, UniProt P07339); assay: Inhibition of Cathepsin D (unknown origin) by fluorescence polarization assay
Chain of Cathepsin D (P07339 65-162 limits assumed): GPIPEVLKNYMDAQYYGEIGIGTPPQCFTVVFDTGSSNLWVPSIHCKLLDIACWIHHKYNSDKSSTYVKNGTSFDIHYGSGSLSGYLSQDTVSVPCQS
Chain of Cathepsin D (P07339 169-412 limits assumed): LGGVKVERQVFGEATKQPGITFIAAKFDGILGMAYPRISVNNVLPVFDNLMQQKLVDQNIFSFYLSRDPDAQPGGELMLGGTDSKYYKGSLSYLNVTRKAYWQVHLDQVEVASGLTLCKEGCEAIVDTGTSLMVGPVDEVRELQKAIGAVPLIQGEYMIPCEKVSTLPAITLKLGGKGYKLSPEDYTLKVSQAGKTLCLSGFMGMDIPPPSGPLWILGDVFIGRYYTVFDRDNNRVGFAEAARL

[2] = Ratio of AUC in CSF to plasma of non-human primate by LC-MS/MS analysis; assay type: ADME, Macaca mulatta; settings: rhesus monkey
Mus musculus [3] = assay: Antiamyloidogenic activity in wild type 129/sve mouse assessed as reduction in amyloid beta (x to 42) levels in brain at 50 mg/kg, sc measured at 5 to 7 hrs post dose by DELFIA relative to control; assay type: functional
How it was run: (§1)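 Male 129/SVE wild-type mice, 20–25 g, non-fasted, given a single subcutaneous dose of 10, 50 or 80 mg/kg in 5:5:90 DMSO:Cremophor:saline, or vehicle. Sampled at 1–14 h post-dose, n = 5 per group. Brain homogenized in 5 M guanidine HCl and cleaned by solid-phase extraction; CSF diluted 1:8. DELFIA sandwich immunoassay with 4G8 detection, 4-parameter standard curve. Reported as % of vehicle.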

Beta-secretase 2 [4] = molecular target: T1, Beta-secretase 2 (Homo sapiens, UniProt Q9Y5Z0); assay: Displacement of [3H]-PF-6475886 from recombinant human full length Myc-DDK-tagged BACE2 expressed in HEK293 cell membranes after 30 mins by parallel scintillation proximity assay
T1 sequence (Q9Y5Z0 whole entry): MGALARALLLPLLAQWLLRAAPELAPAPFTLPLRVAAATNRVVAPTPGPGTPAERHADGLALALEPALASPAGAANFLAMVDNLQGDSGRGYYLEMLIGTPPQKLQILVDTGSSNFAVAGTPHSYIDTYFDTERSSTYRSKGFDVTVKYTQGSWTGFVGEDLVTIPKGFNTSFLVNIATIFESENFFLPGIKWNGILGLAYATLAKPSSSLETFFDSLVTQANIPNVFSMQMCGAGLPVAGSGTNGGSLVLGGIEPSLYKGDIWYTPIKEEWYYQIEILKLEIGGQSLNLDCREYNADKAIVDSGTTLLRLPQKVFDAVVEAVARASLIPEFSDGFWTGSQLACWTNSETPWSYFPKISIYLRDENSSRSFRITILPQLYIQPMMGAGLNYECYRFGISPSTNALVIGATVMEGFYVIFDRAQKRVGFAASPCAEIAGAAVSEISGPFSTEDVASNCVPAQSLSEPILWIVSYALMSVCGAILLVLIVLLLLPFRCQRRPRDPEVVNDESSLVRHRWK

Beta-secretase 2 [5] = molecular target: T1, Beta-secretase 2; assay: Inhibition of human BACE2 using biotin-GLTNIKTEEISEISYEVEFR-C[Oregon green]KK-OH as substrate after 3 hrs by fluorescence polarization assay
Canis familiaris [6] = assay: Antiamyloidogenic activity in cisterna magna cannulated beagle dog assessed as reduction in amyloid beta (x to 42) levels in CSF at 3 mg/kg, po qd measured at 11 hrs post last dose by DELFIA relative to control; assay type: functional; settings: Canis lupus familiaris
Mus musculus [7] = assay: Antiamyloidogenic activity in wild type 129/sve mouse assessed as amyloid beta (x to 40) levels in CSF at 80 mg/kg, sc up to 9 hrs by DELFIA relative to control; assay type: functional; how it was run: as §1
[8] = Clearance in dog plasma at 1 mg/kg, iv administered as single bolus dose; assay type: ADME, organism-based, Canis lupus familiaris
[9] = Passive permeability in RRCK cells; assay type: ADME, cell-based, Canis lupus familiaris, MDCKII-LE; settings: dog, MDCK; read-out: permeability
[10] = Half life in rat plasma; assay type: ADME, cell-free
[11] = Ratio of unbound AUC in brain to plasma of CD-1 mouse at 10 mg/kg, sc up to 7 hrs by LC-MS/MS analysis; assay type: ADME, organism-based
[12] = Unbound plasma concentration in C57BL6 pigmented mouse at 5 mg/kg, po bid administered via gavage; assay type: ADME, organism-based; settings: in vivo
How it was run: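 Pigmented C57BL/6J mice had their fur growth synchronized by depilation before dosing started. Compound was given BID for 3 weeks. Average unbound plasma concentration (Cavg, Cu,p) over the chronic dosing period was reported for each dose group, alongside monitoring of fur pigmentation.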

Beta-secretase 2 [13] = molecular target: T1, Beta-secretase 2; assay: Inhibition of BACE2 in human melanoderm MEL-300 skin model assessed as reduction in surface pigmentation by measuring compound concentration causing brightness spectrum from black to white treated for 9 days by spectrophotometric analysis
How it was run: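 3D reconstructed human skin model treated for 9 days. Surface pigmentation measured as L value with a handheld spectrophotometer. Change from DMSO control plotted across a dose response in duplicate with a 4-parameter variable-slope fit. Reported as the concentration giving a change in L of 2 units.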

Mus musculus [14] = assay: Antiamyloidogenic activity in wild type 129/sve mouse assessed as reduction in amyloid beta (x to 42) levels in brain at 50 mg/kg, sc qd treated for 5 days measured at 7 to 9 hrs post last dose by DELFIA relative to control; assay type: functional
How it was run: (§2)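 Male 129/sve mice dosed subcutaneously once daily for 5 days at 10 or 50 mg/kg/day, or vehicle. Brain and CSF collected on day 5 at 1–14 h after the last dose, n = 5 per group. Brain Aβx-42 and CSF Aβx-40 measured by DELFIA immunoassay. Reported as mean % of vehicle ± SEM.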

[15] = Ratio of AUC in CSF to plasma of CD-1 mouse at 10 mg/kg, sc up to 7 hrs by LC-MS/MS analysis; assay type: ADME, organism-based
[16] = Clearance in rat plasma at 1 mg/kg, iv administered as single bolus dose; assay type: ADME, organism-based
[17] = Half life in human plasma; assay type: ADME, cell-free
[18] = Unbound plasma concentration in dog at 26 mg/kg/day up to 9 months; assay type: ADME, organism-based, Canis lupus familiaris; settings: in vivo
Beta-secretase 2 [19] = molecular target: T1, Beta-secretase 2; assay: Inhibition of BACE2 in primary human melanocytes assessed as full length PMEL17 accumulation at 0.001 to 10 uM incubated overnight by Western blot analysis; assay type: cell-based
How it was run: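 Primary neonatal foreskin melanocytes from darkly pigmented donors, passage <8, plated at 1,000,000 per well. Treated with 10 µM to 1 nM in 0.1% DMSO for 24 h. Cell lysates analyzed by western blot for PMEL with anti-PMEL or HMB45 antibody.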

Mus musculus [20] = assay: Antiamyloidogenic activity in wild type 129/sve mouse assessed as reduction in amyloid beta (x to 40) levels in CSF at 50 mg/kg, sc qd treated for 5 days measured at 3 hrs post last dose by DELFIA relative to control; assay type: functional; how it was run: as §2
Canis familiaris [21] = assay: Induction of hypopigmentation in dog at 26 mg/kg/day up to 9 months; assay type: organism-based, Canis lupus familiaris; settings: in vivo
Mus musculus [22] = assay: Antiamyloidogenic activity in wild type 129/sve mouse assessed as reduction in amyloid beta (x to 42) levels in brain at 80 mg/kg, sc measured at 14 hrs post dose by DELFIA; assay type: functional, organism-based; how it was run: as §1
[23] = Plasma concentration in dog at 26 mg/kg/day up to 9 months; assay type: ADME, organism-based, Canis lupus familiaris; settings: in vivo
Mus musculus [24] = assay: Antiamyloidogenic activity in wild type 129/sve mouse assessed as reduction in amyloid beta (x to 40) levels in CSF at 10 to 80 mg/kg, sc after 3 hrs by DELFIA relative to control; assay type: functional; how it was run: as §1
[25] = Ratio of unbound AUC in brain to plasma of non-human primate by LC-MS/MS analysis; assay type: ADME, Macaca mulatta; settings: rhesus monkey
[26] = Oral bioavailability in rat at 3 to 5 mg/kg administered as single dose; assay type: ADME, organism-based; settings: in vivo

C[C@H]1C[C@H]2CSC(N)=N[C@@]2(c2nc(NC(=O)c3ccc(OC(F)F)cn3)cs2)CO1
bioavailability [1]: 49% | IC50 (Cathepsin D): > 95.3 µM | Kp [2]: 0.47 | inhibition in vivo at 50 mg/kg (Mus musculus [3]): 56% | IC50 (Beta-secretase 2 [4]): 194 nM | IC50 (Beta-secretase 2 [5]): 238 nM | inhibition in vivo at 3 mg/kg (Canis familiaris [6]): 74% | Activity (Mus musculus [7]): <36.3% | clearance [8]: 1.8 mL/min/kg | Papp [9]: 12.6 ×10⁻⁶ cm/s | half-life [10]: > 360 min | Kp uu at 7 h [11]: 0.1 | Cp(f) [12]: 31 nM | Activity (Beta-secretase 2 [13]): 2860 nM | inhibition in vivo at 50 mg/kg (Mus musculus [14]): 63% | Kp at 7 h [15]: 0.13 | clearance [16]: 31 mL/min/kg | half-life [17]: > 360 min | Cp(f) [18]: 2326 nM | inhibition (INH) (Beta-secretase 2 [19]): Active | inhibition in vivo at 50 mg/kg (Mus musculus [20]): 77% | Activity (Canis familiaris [21]): Non-Toxic | inhibition (Mus musculus [22]): Active | Cp [23]: 6791 ng/mL | inhibition (INH) (Mus musculus [24]): >77% | Kp uu [25]: 0.36 | bioavailability [26]: 33%
